In ChEMBL document CHEMBL1143851, “Antimicrobial susceptibilities of Peptostreptococcus anaerobius and the newly described Peptostreptococcus stomatis isolated from various human sources” (2007) one finds MIC50 and MIC90 data, which are given here for 7 compounds.

Test [1] concerns Peptostreptococcus anaerobius. Nature of the test: Antibacterial activity against Peptostreptococcus anaerobius. Type of test: functional. Put shortly:
(§1)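 Clinical isolates (1985–2005) revived from −70°C stocks and subcultured on brucella blood agar. Etest MICs: 48-h anaerobic growth on prereduced brucella and fastidious anaerobe agars (5% defibrinated sheep blood, hemin, vitamin K1) suspended in 0.9% NaCl to 1–2 McFarland, spread on fresh plates of both media; incubated anaerobically at 37°C for 48 h (72 h for slow growers).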

The test system of test [2] is Peptostreptococcus stomatis. Nature of the test: Antibacterial activity against Peptostreptococcus stomatis. Type of test: functional. Summed up:
as §1

≈ marks a conversion by molar mass, not a printed value. Some results are limits rather than exact numbers.

As to `CC1(C)S[C@@H]2[C@H](NC(=O)[C@H](N)c3ccc(O)cc3)C(=O)N2[C@H]1C(=O)O` [AMOXICILLIN], in test [1], the MIC50 was 0.125 µg/mL (≈ 0.342 µM) and the MIC90 came to 0.38 µg/mL (≈ 1.04 µM). In test [2], this compound gave an MIC50 below 0.016 µg/mL and an MIC90 of 0.094 µg/mL (≈ 0.257 µM).
For `CC[C@H]1OC(=O)[C@H](C)[C@@H](O[C@H]2C[C@@](C)(OC)[C@@H](O)[C@H](C)O2)[C@H](C)[C@@H](O[C@@H]2O[C@H](C)C[C@H](N(C)C)[C@H]2O)[C@](C)(O)C[C@@H](C)CN(C)[C@H](C)[C@@H](O)[C@]1(C)O` [AZITHROMYCIN], the MIC50 in test [1] stood at 0.5 µg/mL (≈ 0.668 µM); in test [2], 0.19 µg/mL (≈ 0.254 µM). The results for the MIC90 in test [1] and in test [2] were 1 µg/mL (≈ 1.34 µM) and 0.75 µg/mL (≈ 1 µM), respectively.
In the same order, the values of `CO[C@@]1(NC(=O)Cc2cccs2)C(=O)N2C(C(=O)O)=C(COC(N)=O)CS[C@@H]21` [CEFOXITIN] are 0.38 µg/mL (≈ 0.889 µM), 0.064 µg/mL (≈ 0.15 µM), 0.75 µg/mL (≈ 1.75 µM) and 0.38 µg/mL (≈ 0.889 µM).
In the same order, the values of `CCC[C@@H]1C[C@@H](C(=O)N[C@@H]([C@H]2O[C@H](SC)[C@H](O)[C@@H](O)[C@H]2O)[C@H](C)Cl)N(C)C1` [CLINDAMYCIN] are 0.19 µg/mL (≈ 0.447 µM), below 0.016 µg/mL, 0.75 µg/mL (≈ 1.76 µM) and 0.016 µg/mL (≈ 0.0376 µM).
On the same counts, the results for `C[C@@H](O)[C@H]1C(=O)N2C(C(=O)O)=C(S[C@@H]3CN[C@H](C(=O)Nc4cccc(C(=O)O)c4)C3)[C@H](C)[C@H]12` [ERTAPENEM] are 0.25 µg/mL (≈ 0.526 µM), 0.047 µg/mL (≈ 0.0988 µM), 0.38 µg/mL (≈ 0.799 µM) and 0.19 µg/mL (≈ 0.4 µM).
For `Cc1ncc([N+](=O)[O-])n1CCO` [METRONIDAZOLE], in test [1], the MIC50 is 0.094 µg/mL (≈ 0.549 µM) and the MIC90 worked out at 0.19 µg/mL (≈ 1.11 µM). In test [2], this compound displayed an MIC50 below 0.016 µg/mL and an MIC90 of 0.047 µg/mL (≈ 0.275 µM).
In the same order, the values of `COc1c(N2C[C@@H]3CCCN[C@@H]3C2)c(F)cc2c(=O)c(C(=O)O)cn(C3CC3)c12` [MOXIFLOXACIN] are 0.125 µg/mL (≈ 0.311 µM), 0.125 µg/mL (≈ 0.311 µM), 0.094 µg/mL (≈ 0.234 µM) and 0.125 µg/mL (≈ 0.311 µM).

By MIC50 is commonly meant the lowest concentration that inhibits either 50% of growth or 50% of the strains tested, depending on the study. Higher therefore signals lower susceptibility. Broadly, the MIC90 is the lowest concentration that inhibits either 90% of growth or 90% of the strains tested, depending on the study.
